{
  "source": "ChEMBL document CHEMBL2434893",
  "about": "“Synthesis, DNA binding and anti-leukemic activity of an aminoacyl nucleolipid” (Bioorg Med Chem Lett, 2013)",
  "key": {"M14": {"tested_on": "M14", "test": "Cytotoxicity against human M14 cells assessed as cell growth at 10 uM after 48 hrs by SRB assay relative to control", "type": "functional", "details": "M14, 48 h, read-out: Activity", "how_it_was_run": "(§1)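 NCI Developmental Therapeutics Program 60-cell-line screen at a single dose of 10 μM. Cells incubated with compound for 48 h at 37 °C before viability determination.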"}, "Hs-578T": {"tested_on": "Hs-578T", "test": "Cytotoxicity against human Hs578T cells assessed as cell growth at 10 uM after 48 hrs by SRB assay relative to control", "type": "functional", "details": "read-out: Activity", "how_it_was_run": "as §1"}, "OVCAR-3": {"tested_on": "OVCAR-3", "test": "Cytotoxicity against human OVCAR3 cells assessed as cell growth at 10 uM after 48 hrs by SRB assay relative to control", "type": "functional", "details": "OVCAR-3, 48 h, read-out: Activity", "how_it_was_run": "as §1"}, "NCI-H522": {"tested_on": "NCI-H522", "test": "Cytotoxicity against human NCI-H522 cells assessed as cell growth at 10 uM after 48 hrs by SRB assay relative to control", "type": "functional", "details": "NCI-H522, 48 h, read-out: Activity", "how_it_was_run": "as §1"}, "DU-145": {"tested_on": "DU-145", "test": "Cytotoxicity against human DU145 cells assessed as cell growth at 10 uM after 48 hrs by SRB assay relative to control", "type": "functional", "details": "DU-145, 48 h, read-out: Activity", "how_it_was_run": "as §1"}, "RPMI-8226": {"tested_on": "RPMI-8226", "test": "Cytotoxicity against human RPMI8226 cells assessed as cell growth at 10 uM after 48 hrs by SRB assay relative to control", "type": "functional", "details": "RPMI-8226, 48 h, read-out: Activity", "how_it_was_run": "as §1"}, "HCT-15": {"tested_on": "HCT-15", "test": "Cytotoxicity against human HCT15 cells assessed as cell growth at 10 uM after 48 hrs by SRB assay relative to control", "type": "functional", "details": "HCT-15, 48 h, read-out: Activity", "how_it_was_run": "as §1"}, "UACC-257": {"tested_on": "UACC-257", "test": "Cytotoxicity against human UACC257 cells assessed as cell growth at 10 uM after 48 hrs by SRB assay relative to control", "type": "functional", "details": "UACC-257, 48 h, read-out: Activity", "how_it_was_run": "(§2)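 Single-dose (10 μM) screen run by the NCI Developmental Therapeutics Program on its 60 human cancer cell line panel. Viability was determined after 48 h incubation with the cells at 37 °C.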"}, "SW-620": {"tested_on": "SW-620", "test": "Cytotoxicity against human SW620 cells assessed as cell growth at 10 uM after 48 hrs by SRB assay relative to control", "type": "functional", "details": "SW-620, 48 h, read-out: Activity", "how_it_was_run": "as §2"}, "CCRF-CEM": {"tested_on": "CCRF-CEM", "test": "Cytotoxicity against human CCRF-CEM cells assessed as cell growth at 10 uM after 48 hrs by SRB assay relative to control", "type": "functional", "details": "read-out: Activity", "how_it_was_run": "as §1"}, "UACC-62": {"tested_on": "UACC-62", "test": "Cytotoxicity against human UACC62 cells assessed as cell growth at 10 uM after 48 hrs by SRB assay relative to control", "type": "functional", "details": "UACC-62, 48 h, read-out: Activity", "how_it_was_run": "as §2"}, "PC-3": {"tested_on": "PC-3", "test": "Cytotoxicity against human PC3 cells assessed as cell growth at 10 uM after 48 hrs by SRB assay relative to control", "type": "functional", "details": "PC-3, 48 h, read-out: Activity", "how_it_was_run": "as §1"}, "CAKI-1": {"tested_on": "CAKI-1", "test": "Cytotoxicity against human Caki1 cells assessed as cell growth at 10 uM after 48 hrs by SRB assay relative to control", "type": "functional", "details": "CAKI-1, 48 h, read-out: Activity", "how_it_was_run": "as §1"}, "OVCAR-8": {"tested_on": "OVCAR-8", "test": "Cytotoxicity against human OVCAR8 cells assessed as cell growth at 10 uM after 48 hrs by SRB assay relative to control", "type": "functional", "details": "OVCAR-8, 48 h, read-out: Activity", "how_it_was_run": "as §1"}, "SF-268": {"tested_on": "SF-268", "test": "Cytotoxicity against human SF268 cells assessed as cell growth at 10 uM after 48 hrs by SRB assay relative to control", "type": "functional", "details": "SF-268, 48 h, read-out: Activity", "how_it_was_run": "as §1"}, "NCI-H322M": {"tested_on": "NCI-H322M", "test": "Cytotoxicity against human NCI-H322M cells assessed as cell growth at 10 uM after 48 hrs by SRB assay relative to control", "type": "functional", "details": "read-out: Activity", "how_it_was_run": "as §1"}, "SN12C": {"tested_on": "SN12C", "test": "Cytotoxicity against human SN12C cells assessed as cell growth at 10 uM after 48 hrs by SRB assay relative to control", "type": "functional", "details": "read-out: Activity", "how_it_was_run": "as §2"}, "SNB-19": {"tested_on": "SNB-19", "test": "Cytotoxicity against human SNB19 cells assessed as cell growth at 10 uM after 48 hrs by SRB assay relative to control", "type": "functional", "details": "SNB-19, 48 h, read-out: Activity", "how_it_was_run": "as §2"}, "[1]": {"test": "Binding affinity to GRP78 duplex DNA (unknown origin) assessed as change in duplex DNA hyperchromicity at 0.9 to 3.9 mM after 36 hrs by thermal denaturation assay", "how_it_was_run": "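Duplex DNA (1.1 μM) annealed from complementary strands in phosphate buffer (140 mM KCl, 1 mM MgCl₂, 5 mM sodium phosphate, pH 7.2), with ligand 0.2–3.9 mM. Melting followed as % hyperchromicity at 260 nm over 5–90 °C. Tm shift measured against native duplex.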"}, "NCI-H226": {"tested_on": "NCI-H226", "test": "Cytotoxicity against human NCI-H226 cells assessed as cell growth at 10 uM after 48 hrs by SRB assay relative to control", "type": "functional", "details": "NCI-H226, 48 h, read-out: Activity", "how_it_was_run": "as §1"}, "RXF 393": {"tested_on": "RXF 393", "test": "Cytotoxicity against human RXF393 cells assessed as cell growth at 10 uM after 48 hrs by SRB assay relative to control", "type": "functional", "details": "RXF 393, 48 h, read-out: Activity", "how_it_was_run": "as §1"}, "A498": {"tested_on": "A498", "test": "Cytotoxicity against human A498 cells assessed as cell growth at 10 uM after 48 hrs by SRB assay relative to control", "type": "functional", "details": "A498, 48 h, read-out: Activity", "how_it_was_run": "as §1"}, "786-0": {"tested_on": "786-0", "test": "Cytotoxicity against human 786-0 cells assessed as cell growth at 10 uM after 48 hrs by SRB assay relative to control", "type": "functional", "details": "786-0, 48 h, read-out: Activity", "how_it_was_run": "as §1"}, "[2]": {"test": "Binding affinity to GRP78 duplex DNA (unknown origin) assessed as DNA-compound complex formation at 3.9 mM measured at 36 hrs by dynamic light scattering analysis relative to control", "how_it_was_run": "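DNA (1.1 μM), with or without ligand at 3.9 mM, incubated 36 h in phosphate buffer. Particle size then measured by dynamic light scattering against native DNA and ligand alone.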"}, "SK-MEL-28": {"tested_on": "SK-MEL-28", "test": "Cytotoxicity against human SK-MEL-28 cells assessed as cell growth at 10 uM after 48 hrs by SRB assay relative to control", "type": "functional", "details": "SK-MEL-28, 48 h, read-out: Activity", "how_it_was_run": "as §1"}, "MDA-MB-231": {"tested_on": "MDA-MB-231", "test": "Cytotoxicity against human MDA-MB-231 cells assessed as cell growth at 10 uM after 48 hrs by SRB assay relative to control", "type": "functional", "details": "MDA-MB-231, 48 h, read-out: Activity", "how_it_was_run": "as §1"}, "SF-539": {"tested_on": "SF-539", "test": "Cytotoxicity against human SF539 cells assessed as cell growth at 10 uM after 48 hrs by SRB assay relative to control", "type": "functional", "details": "SF-539, 48 h, read-out: Activity", "how_it_was_run": "as §1"}, "COLO 205": {"tested_on": "COLO 205", "test": "Cytotoxicity against human COLO205 cells assessed as cell growth at 10 uM after 48 hrs by SRB assay relative to control", "type": "functional", "details": "COLO 205, 48 h, read-out: Activity", "how_it_was_run": "as §1"}, "UO-31": {"tested_on": "UO-31", "test": "Cytotoxicity against human UO31 cells assessed as cell growth at 10 uM after 48 hrs by SRB assay relative to control", "type": "functional", "details": "UO-31, 48 h, read-out: Activity", "how_it_was_run": "as §2"}, "KM12": {"tested_on": "KM12", "test": "Cytotoxicity against human KM12 cells assessed as cell growth at 10 uM after 48 hrs by SRB assay relative to control", "type": "functional", "details": "KM12, 48 h, read-out: Activity", "how_it_was_run": "as §1"}, "NCI-H460": {"tested_on": "NCI-H460", "test": "Cytotoxicity against human NCI-H460 cells assessed as cell growth at 10 uM after 48 hrs by SRB assay relative to control", "type": "functional", "details": "NCI-H460, 48 h, read-out: Activity", "how_it_was_run": "as §1"}},
  "note": "Active and inactive are the calls of the source. The calls are words filed in the database; no cut-off is given here.",
  "data": [
    {"smiles": "CCCCCCCCCCCCCCCC(=O)O[C@@H]1[C@H](OC(=O)CCCCCCCCCCCCCCC)[C@@H](C(=O)N[C@@H](CCCCN)C(=O)OC)O[C@H]1n1cnc2c(=O)[nH]c(NC(=O)C(C)C)nc21.Cl", "values": [
      {"measurement": "growth at 10 µM", "setting": "M14", "value": 93.7, "unit": "%"},
      {"measurement": "growth at 10 µM", "setting": "Hs-578T", "value": 107, "unit": "%"},
      {"measurement": "growth at 10 µM", "setting": "OVCAR-3", "value": 105, "unit": "%"},
      {"measurement": "growth at 10 µM", "setting": "NCI-H522", "value": 84.4, "unit": "%"},
      {"measurement": "growth at 10 µM", "setting": "DU-145", "value": 107, "unit": "%"},
      {"measurement": "growth at 10 µM", "setting": "RPMI-8226", "value": 92.5, "unit": "%"},
      {"measurement": "growth at 10 µM", "setting": "HCT-15", "value": 96.6, "unit": "%"},
      {"measurement": "growth at 10 µM", "setting": "UACC-257", "value": 90.1, "unit": "%"},
      {"measurement": "growth at 10 µM", "setting": "SW-620", "value": 104, "unit": "%"},
      {"measurement": "growth at 10 µM", "setting": "CCRF-CEM", "value": 86, "unit": "%"},
      {"measurement": "growth at 10 µM", "setting": "UACC-62", "value": 112, "unit": "%"},
      {"measurement": "growth at 10 µM", "setting": "PC-3", "value": 103, "unit": "%"},
      {"measurement": "growth at 10 µM", "setting": "CAKI-1", "value": 94, "unit": "%"},
      {"measurement": "growth at 10 µM", "setting": "OVCAR-8", "value": 87, "unit": "%"},
      {"measurement": "growth at 10 µM", "setting": "SF-268", "value": 97.1, "unit": "%"},
      {"measurement": "growth at 10 µM", "setting": "NCI-H322M", "value": 89.6, "unit": "%"},
      {"measurement": "growth at 10 µM", "setting": "SN12C", "value": 105, "unit": "%"},
      {"measurement": "growth at 10 µM", "setting": "SNB-19", "value": 93.5, "unit": "%"},
      {"measurement": "Activity", "setting": "[1]", "value": "Active"},
      {"measurement": "growth at 10 µM", "setting": "NCI-H226", "value": 102, "unit": "%"},
      {"measurement": "growth at 10 µM", "setting": "RXF 393", "value": 105, "unit": "%"},
      {"measurement": "growth at 10 µM", "setting": "A498", "value": 98.1, "unit": "%"},
      {"measurement": "growth at 10 µM", "setting": "786-0", "value": 98.1, "unit": "%"},
      {"measurement": "fold change (FC)", "setting": "[2]", "value": "> 2"},
      {"measurement": "growth at 10 µM", "setting": "SK-MEL-28", "value": 113, "unit": "%"},
      {"measurement": "growth at 10 µM", "setting": "MDA-MB-231", "value": 118, "unit": "%"},
      {"measurement": "growth at 10 µM", "setting": "SF-539", "value": 103, "unit": "%"},
      {"measurement": "growth at 10 µM", "setting": "COLO 205", "value": 101, "unit": "%"},
      {"measurement": "growth at 10 µM", "setting": "UO-31", "value": 87.1, "unit": "%"},
      {"measurement": "growth at 10 µM", "setting": "KM12", "value": 95, "unit": "%"},
      {"measurement": "growth at 10 µM", "setting": "NCI-H460", "value": 101, "unit": "%"}
    ]}
  ]
}
